# High-throughput results deposited in PubChem by several laboratories.
# Sampled rows, rich in hits. Any-hit rate of the full collection: about 4.1%.
# APP 5'UTR act: activators of APP 5'UTR luciferase reporter, primary screen, SH-SY5Y cells. SH-SY5Y APP 5'UTR luciferase reporter, luminescence; zero percent = DMSO vehicle wells. activation, % at 2 µM. 190,000 compounds, 1% hits. AID 1276, 2008;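 active means activation above a set limit, based on mean plus 3 SD of controls, cut at about 140% in these data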
# FLuc inhib CS: firefly luciferase enzyme inhibitors, primary screen, artefact control for luciferase-based inhibitor screens, biochemical, luminescence, ATPLite. 200,000 compounds, 1.5% hits. Luciferin 4-monooxygenase (Photinus pyralis), P08659. inhibition, % at 10 µM. 10 min;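 active means inhibition above about 50% when tested at 10 µM, limit read from the data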
# Target sequence (P08659 whole entry, looked up): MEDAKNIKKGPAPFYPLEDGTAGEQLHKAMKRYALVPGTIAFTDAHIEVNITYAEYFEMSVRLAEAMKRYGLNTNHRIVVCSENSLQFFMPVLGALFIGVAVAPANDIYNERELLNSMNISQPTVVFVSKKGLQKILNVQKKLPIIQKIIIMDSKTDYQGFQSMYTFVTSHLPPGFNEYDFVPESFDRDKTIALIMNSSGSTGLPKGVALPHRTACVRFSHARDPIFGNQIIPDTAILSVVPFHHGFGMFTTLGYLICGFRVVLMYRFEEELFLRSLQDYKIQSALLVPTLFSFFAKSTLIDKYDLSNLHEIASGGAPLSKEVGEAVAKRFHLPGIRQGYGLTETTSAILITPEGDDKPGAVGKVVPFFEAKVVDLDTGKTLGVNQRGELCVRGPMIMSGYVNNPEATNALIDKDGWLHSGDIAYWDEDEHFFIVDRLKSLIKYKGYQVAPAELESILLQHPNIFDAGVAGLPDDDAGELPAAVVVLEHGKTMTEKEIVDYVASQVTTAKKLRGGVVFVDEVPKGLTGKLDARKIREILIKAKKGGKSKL
# NF-kB neuron act: activators of NF-kB expression in neurons, primary screen, cell-based, HTS; human neuronal cells, NF-kB reporter expression; stronger effect = higher value; fold change at 12.5 µM; 190,000 compounds, 1.6% hits; in the data active means fold change above about 3.3
# STAT1 activator: STAT1 signaling activators, primary screen, cell-based, HTS, luciferase reporter | NIH 3T3 STAT1-luciferase reporter, IFN-gamma, luminescence; 100% = IFN-gamma alone, no compound | activation (% of control), % at 5.5 µM | 200,000 compounds, 2.6% hits | AID 932, 2007;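 active means activation above the screen-wide mean activation plus 3 SD, cut at about 130% in these data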;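 further: raw ratio to IFN-gamma control signal so 100% means no change and 0% no light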
# FLuc act counter: FLuc activators, initial screening, artefact control for FLuc-dependent activation tests, biochemical, ATPlite luminescence | 200,000 tested, under 10 active | activation factor at 10 µM | ATPlite luciferase biochemical, 10 min; 0 = ATP-free wells, 1 = DMSO control | Luciferin 4-monooxygenase (Photinus pyralis), P08659;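 active means luciferase activation factor, scaled between plate controls, of at least 2 with compound at 10 µM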
#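 System: luciferase plus luciferin reagent, cell-free; medium: PBS as buffer for the ATP substrate; dosing: test compounds dosed from 2 mM stocks in 100% DMSO; timing: 10 min post-reagent at room temperature; measured by: luminescence measurement of luciferase light output; evaluation: luciferase activation, seen as luminescence increase over controls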
# Starred values were filed as active, the others as inactive; x = no result shown.
SMILES,APP 5'UTR act,FLuc inhib CS,NF-kB neuron act,STAT1 activator,FLuc act counter
Cn1c(SCc2cccc(F)c2)nnc1-c1ccccn1,41,-6,1.9,122,1.1
CCNC(=O)COc1ccc(-c2ccccc2)cc1,45,12,1.6,107,0.9
Cc1ccc(-n2c(C)csc2=N)cc1,113,59*,3.5*,125,0.4
CCCCC(O)(CCCC)C(=O)NN(C(=O)OCC)c1ccccc1,12,0,1.1,102,1
O=C(NCCOc1ccccc1Cl)c1cc(F)c(F)cc1Cl,124,-2,3.8*,130*,1
Cc1nc(C)c(-c2csc(Nc3cccc(O)c3)n2)s1,166*,32,4.3*,95,0.7
O=C(CN1C(=O)S/C(=C/c2ccc(N3CCOCC3)cc2)C1=O)N1CCOCC1,38,76*,1.6,113,0.2
COc1ccc(OC)c(C(C)NC=O)c1 (stereo not drawn),5,-8,1,103,1.1
Cc1ccc2c(Cl)c(C(=O)Nc3cccnc3)sc2c1,169*,66*,2.8,122,0.3
CNc1ncc(C(=O)c2ccc(Br)cc2)s1,94,41,3.5*,140*,0.6
CCc1ccc(NC(=O)c2onc(C)c2Cl)cc1,135*,34,6*,143*,0.7
O=c1cc(O)nc(-c2ccccc2)s1,8,-1,1.2,108,1
COc1cccc2cc(C(=O)c3ccccc3)oc12,119,42,2.5,137*,0.6
Cn1c(SCc2ccccc2Cl)nc2ccccc21,114,29,1.1,141*,0.7
CN(c1ccccc1C(=O)Nc1ccc2c(c1)OCCO2)S(C)(=O)=O,-13,-7,1.1,80,1.1
COc1cc(CC(=O)NNC(=O)c2cc(C)oc2C)cc(OC)c1OC,6,-2,0.97,100,1
O=S(=O)(Nc1nc2ccccc2nc1Nc1ccc(N2CCOCC2)cc1)c1cc(Cl)ccc1Cl,11,5,0.48,112,0.9
Cc1ccc(-c2nc(N/N=C/c3ccccc3[N+](=O)[O-])c3ccccc3n2)cc1,19,64*,1.1,124,0.4
O=C(NC(=S)Nc1cccnc1Cl)c1ccco1,7,58*,1,115,0.4
O=C(CCS(=O)(=O)c1cccs1)NC1CCCCCC1,16,-2,1.9,130*,1
CC(=O)c1cnc(Nc2cccc(Cl)c2Cl)s1,69,-2,2,136*,1
CCCN1C(=O)S/C(=C\c2ccc(N3CCOCC3)cc2C)C1=O,14,16,0.95,119,0.8
COC(=O)C1CCN(C(=O)CCCOc2ccccc2)CC1,146*,11,2.8,132*,0.9
Cc1ccc(/C=C/c2nc3ccccc3[nH]2)o1,259*,86*,6.5*,90,0.1
O=C(Nc1ncccc1Cl)c1ccc2c(c1)OCCO2,55,37,2.9,138*,0.6
SMILES,APP 5'UTR act,FLuc inhib CS,NF-kB neuron act,STAT1 activator,FLuc act counter
Cc1ccc(-n2c(C)cc(C(=O)CN3CCOCC3)c2C)cc1,38,-2,1.8,119,1
COc1cc(/C=C(\C#N)c2nc3ccccc3n2C)cc(OC)c1O,-7,0,1,101,1
O=C(Oc1ccc(Br)cc1C(=O)/C=C/c1ccccc1F)c1ccco1,9,x,x,101,x
CN(C(=O)Nc1ccc(Cl)cc1Cl)C1CCCC1,42,16,2,135*,0.8
CC(=O)c1ccc2noc(-c3ccccc3)c2c1,-10,-4,1.2,102,1
CCOC(=O)N/N=C/C(Cl)=C/c1ccccc1,25,27,2,123,0.7
Cc1ccc2oc(-c3cccc(NC(=O)C4CCCO4)c3)nc2c1 (stereo not drawn),56,30,4*,140*,0.7
C=CCOc1ccc(/C=C/C(=O)Nc2ccc(C(=O)NC)cc2)cc1,6,-5,1.7,94,1.1
COc1cc(/C=N/Nc2nc3ccccc3o2)cc(OC)c1O,18,13,0.93,101,0.9
CC(=O)N(C)Cc1ccc(C(=O)CCl)cc1,-2,-1,3.8*,90,1
CCOC(=O)CNC(=O)Nc1ccccc1C(=O)OC,18,0,0.89,98,1
Cc1ccc(/C=N/c2sc3c(c2C(N)=O)CCCC3)o1,92,27,2,146*,0.7
C/C(=N\Nc1ccc([N+](=O)[O-])cc1)c1ccc2c(c1)OCO2,44,-2,2.4,136*,1
Cc1ccc(C)c(NC(=S)NNC(=O)c2csc3c2CCCC3)c1,1,-5,1.2,92,1.1
CN(C)c1ccc(/C=N/n2ncc3ccccc32)cc1,355*,60*,3.1,150*,0.4
O=C(Nc1nc(-c2ccc(Cl)cc2)cs1)C1CCCO1 (stereo not drawn),36,1,2.5,131*,1
CCN(CC)c1ccc(C=Nc2ccccc2C)c(O)c1,-8,53*,1.5,102,0.5
O=C(Nc1cnc2ccccc2c1)c1cccc(-n2cnnn2)c1,60,0,1.4,135*,1
COc1nc2c(C)cccc2cc1-c1noc(-c2ccncc2)n1,x,0,x,x,1
Cc1ccc(Nc2nc(CSc3nnc(-c4ccncc4)n3C)cs2)cc1,87,90*,4.4*,94,0.1
CN=C1CC(SC)=C1c1ccc(C)cc1,2,-7,1.1,97,1.1
COc1cc(/C=N/NC(=O)c2cccc([N+](=O)[O-])c2)ccc1OCc1ccccc1,14,1,1.2,102,1
CN(c1ccccc1)P(=O)(N(C)c1ccccc1)N(C)c1ccccc1,38,2,0.66,94,1
Cc1ccc(N2C(=O)c3ccccc3C2=O)cc1C,13,1,1.9,124,1
COc1ccccc1Nc1nnc(SCC(=O)N2CCCC2)s1,11,8,1.5,106,0.9
Cc1ccc(C)c(Nc2ncnc(N)c2[N+](=O)[O-])c1,2,-3,1.1,96,1
COc1ccc(C(O)c2nccc3cc(OC)c(OC)cc23)cc1OC (stereo not drawn),-19,-3,0.89,80,1
CC12C(=O)N(c3ccc(OC(=O)c4ccco4)cc3)C(=O)C1C1c3ccccc3C2c2ccccc21 (stereo not drawn),-8,-4,1.2,89,1
c1ccc2sc(SCc3ccc(-c4nnco4)cc3)nc2c1,121,7,4.2*,119,0.9
Cc1cccc(OCCCC(=O)Nc2ccc(N(C)C)cc2)c1,92,3,1.2,145*,1
